Data taken from ChEMBL document CHEMBL1127320, “Dual-action cephalosporins incorporating a 3'-tertiary-amine-linked quinolone” (J Med Chem, 1994).
Converted amounts (≈) assume the structure as drawn. Blank lines part the entries; values can stand above or below the compound they belong to.

How the values were obtained:
Proteus vulgaris = experiment: In vitro minimum inhibitory concentration was measured against Proteus vulgaris 1028BC (beta lactamase producer) strain.; assay type: functional
How it was run: (§1)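 Streptococci were tested on brain heart infusion agar plus 20 units/mL catalase, Proteus on Mueller-Hinton with 3% agar, and others on Mueller-Hinton agar. Inocula were 100-fold-diluted overnight cultures, about 3 × 10^4 CFU/spot, read after overnight incubation at 36 °C.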

Enterobacter cloacae [1] = experiment: In vitro minimum inhibitory concentration was measured against Enterobacter cloacae p99 (beta lactamase producer) strain.; assay type: functional
Serratia marcescens = experiment: In vitro minimum inhibitory concentration was measured against Serratia marcescens 1071(beta lactamase producer) strain.; assay type: functional; how it was run: as §1
Escherichia coli [2] = experiment: In vitro minimum inhibitory concentration was measured against Escherichia coli TEM-1 (Beta lactamase producer) strain.; assay type: functional; how it was run: as §1
Escherichia coli [3] = experiment: In vitro minimum inhibitory concentration was measured against Escherichia coli 257 strain.; assay type: functional; how it was run: as §1
Citrobacter freundii = experiment: In vitro minimum inhibitory concentration was measured against Citrobacter freundii BS-16 (beta lactamase producer) strain.; assay type: functional
How it was run: as §1, with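 “MICs were determined by agar dilution with 2-fold dilutions giving final 128–0.0156 µg/mL, extended to 0.000977 µg/mL where needed. Streptococci” for “Streptococci”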

Enterococcus faecalis = experiment: In vitro minimum inhibitory concentration was measured against Enterococcus faecalis ATCC 29212 strain.; assay type: functional; how it was run: as §1
Klebsiella pneumoniae = experiment: In vitro minimum inhibitory concentration was measured against Klebsiella pneumoniae A strain.; assay type: functional; how it was run: as §1
Escherichia coli [4] = experiment: In vitro minimum inhibitory concentration was measured against Escherichia coli ATCC 25922 strain.; assay type: functional; how it was run: as §1
Staphylococcus aureus [5] = experiment: In vitro minimum inhibitory concentration was measured against Staphylococcus aureus smith strain.; assay type: functional
Enterobacter cloacae [6] = experiment: In vitro minimum inhibitory concentration was measured against Enterobacter cloacae 5699 strain.; assay type: functional
Staphylococcus aureus [7] = experiment: In vitro minimum inhibitory concentration was measured against Staphylococcus aureus 753 (Methicillin resistant) strain.; assay type: functional
Streptococcus pyogenes = experiment: In vitro minimum inhibitory concentration was measured against Streptococcus pyogenes 4 strain.; assay type: functional; how it was run: as §1
Micrococcus luteus = experiment: In vitro minimum inhibitory concentration was measured against Micrococcus luteus ATCC 9341 strain.; assay type: functional; how it was run: as §1
Proteus mirabilis = experiment: In vitro minimum inhibitory concentration was measured against Proteus mirabilis 90 strain.; assay type: functional; how it was run: as §1
Pseudomonas aeruginosa [8] = experiment: In vitro minimum inhibitory concentration was measured against Pseudomonas aeruginosa 8780 strain.; assay type: functional; how it was run: as §1
Streptococcus pneumoniae = experiment: In vitro minimum inhibitory concentration was measured against Streptococcus pneumoniae 6301 strain; assay type: functional; how it was run: as §1
Staphylococcus aureus [9] = experiment: In vitro minimum inhibitory concentration was measured against Staphylococcus aureus 67-0 (Methicillin resistant) strain.; assay type: functional
Pseudomonas aeruginosa [10] = experiment: In vitro minimum inhibitory concentration was measured against Pseudomonas aeruginosa 18S/H strain.; assay type: functional; how it was run: as §1
[11] = system: Penicillin-binding protein 3 (Escherichia coli); experiment: Affinity for penicillin binding protein 3 of Escherichia coli UB1005 (DC0) was evaluated.; set-up: unit not given here
[12] = molecular target: T1, Penicillin-binding protein 1B (Escherichia coli K-12) (UniProt P02919); experiment: Affinity for penicillin binding protein 1b of Escherichia coli UB1005 (DC0) was evaluated.; set-up: unit not given here
T1 sequence (whole entry): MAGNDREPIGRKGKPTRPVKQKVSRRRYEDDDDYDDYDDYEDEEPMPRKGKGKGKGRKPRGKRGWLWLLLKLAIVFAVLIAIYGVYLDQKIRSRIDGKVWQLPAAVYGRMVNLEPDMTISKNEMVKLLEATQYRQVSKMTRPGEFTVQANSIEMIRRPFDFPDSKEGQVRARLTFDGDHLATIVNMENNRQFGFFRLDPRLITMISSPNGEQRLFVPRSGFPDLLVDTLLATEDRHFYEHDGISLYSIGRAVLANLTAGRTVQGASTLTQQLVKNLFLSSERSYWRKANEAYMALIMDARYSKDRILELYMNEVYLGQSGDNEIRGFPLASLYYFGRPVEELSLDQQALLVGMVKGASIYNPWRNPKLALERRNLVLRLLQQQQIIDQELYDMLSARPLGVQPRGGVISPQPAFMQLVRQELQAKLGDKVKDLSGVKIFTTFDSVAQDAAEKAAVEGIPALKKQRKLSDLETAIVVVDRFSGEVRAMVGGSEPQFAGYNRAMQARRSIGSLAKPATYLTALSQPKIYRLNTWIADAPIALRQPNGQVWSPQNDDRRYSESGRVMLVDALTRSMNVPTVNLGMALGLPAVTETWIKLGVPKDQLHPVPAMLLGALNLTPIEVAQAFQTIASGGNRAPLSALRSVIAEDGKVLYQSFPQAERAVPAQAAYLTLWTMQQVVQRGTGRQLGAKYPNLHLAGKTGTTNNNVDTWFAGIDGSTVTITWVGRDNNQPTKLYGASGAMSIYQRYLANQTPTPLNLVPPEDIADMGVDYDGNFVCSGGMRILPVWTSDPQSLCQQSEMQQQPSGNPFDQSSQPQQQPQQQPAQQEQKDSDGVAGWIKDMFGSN
How it was run: (§2)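 Solubilised membranes from sonicated E. coli UB1005 served as the binding-protein source. Binding was read as inhibition of [14C]penicillin G binding.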

[13] = molecular target: T2, Penicillin-binding protein 1A (Escherichia coli K-12) (UniProt P02918); experiment: Affinity for penicillin binding protein 1a of Escherichia coli UB1005 (DC0) was evaluated.; set-up: unit not given here; how it was run: as §2
T2 sequence (whole entry): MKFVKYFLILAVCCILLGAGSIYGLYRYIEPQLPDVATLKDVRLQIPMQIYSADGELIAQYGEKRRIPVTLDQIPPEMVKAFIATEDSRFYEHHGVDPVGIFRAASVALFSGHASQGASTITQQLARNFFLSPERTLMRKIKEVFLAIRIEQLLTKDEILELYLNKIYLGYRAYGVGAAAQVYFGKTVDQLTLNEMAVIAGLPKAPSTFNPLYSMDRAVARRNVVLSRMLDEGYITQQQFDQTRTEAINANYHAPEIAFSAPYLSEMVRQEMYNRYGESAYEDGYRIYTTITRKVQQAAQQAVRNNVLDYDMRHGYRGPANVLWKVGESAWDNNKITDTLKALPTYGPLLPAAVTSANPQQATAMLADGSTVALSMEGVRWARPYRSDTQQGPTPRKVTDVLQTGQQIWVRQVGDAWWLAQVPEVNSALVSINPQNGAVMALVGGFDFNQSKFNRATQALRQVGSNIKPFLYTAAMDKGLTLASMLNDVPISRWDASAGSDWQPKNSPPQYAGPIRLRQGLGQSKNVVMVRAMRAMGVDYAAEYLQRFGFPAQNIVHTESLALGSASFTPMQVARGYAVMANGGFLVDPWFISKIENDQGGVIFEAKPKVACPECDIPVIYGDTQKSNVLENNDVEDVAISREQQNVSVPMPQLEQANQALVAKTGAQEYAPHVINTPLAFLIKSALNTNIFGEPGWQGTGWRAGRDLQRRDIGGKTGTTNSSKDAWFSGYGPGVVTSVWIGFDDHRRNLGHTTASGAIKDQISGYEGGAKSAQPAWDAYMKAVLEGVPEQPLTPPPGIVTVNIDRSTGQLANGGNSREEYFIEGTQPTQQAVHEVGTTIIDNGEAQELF

[14] = molecular target: T3, Peptidoglycan D,D-transpeptidase MrdA (Escherichia coli K-12) (UniProt P0AD65); experiment: Affinity for penicillin binding protein 2 of Escherichia coli UB1005 (DC0) was evaluated.; set-up: unit not given here; how it was run: as §2
T3 sequence (whole entry): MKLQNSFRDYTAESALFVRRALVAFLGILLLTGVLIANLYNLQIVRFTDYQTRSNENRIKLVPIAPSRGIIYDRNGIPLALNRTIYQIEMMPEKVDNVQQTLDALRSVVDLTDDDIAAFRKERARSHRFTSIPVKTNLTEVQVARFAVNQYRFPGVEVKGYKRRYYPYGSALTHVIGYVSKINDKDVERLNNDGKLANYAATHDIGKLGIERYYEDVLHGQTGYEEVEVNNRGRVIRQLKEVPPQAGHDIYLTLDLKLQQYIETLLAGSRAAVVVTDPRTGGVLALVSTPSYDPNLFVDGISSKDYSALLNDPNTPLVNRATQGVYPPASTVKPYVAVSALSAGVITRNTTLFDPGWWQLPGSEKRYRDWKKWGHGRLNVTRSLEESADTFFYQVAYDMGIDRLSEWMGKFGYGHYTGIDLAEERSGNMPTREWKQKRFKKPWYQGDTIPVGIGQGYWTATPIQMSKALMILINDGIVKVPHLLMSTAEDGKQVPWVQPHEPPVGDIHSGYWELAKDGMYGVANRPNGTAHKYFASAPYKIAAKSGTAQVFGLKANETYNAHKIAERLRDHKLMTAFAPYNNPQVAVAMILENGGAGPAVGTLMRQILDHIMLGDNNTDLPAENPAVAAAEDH

Escherichia coli [15] = experiment: Minimum inhibitory concentration for DC2, a permeability mutant
How it was run: as §1, with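 “MICs were determined by agar dilution with 2-fold dilutions giving final 128–0.0156 µg/mL, extended to 0.000977 µg/mL where needed. Streptococci” for “Streptococci”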

[16] = Half life was measured as degradation by HPLC analysis.; assay type: ADME
Escherichia coli [17] = experiment: Minimum inhibitory concentration against E. coli UB1005 (DC0)
[18] = molecular target: T2, Penicillin-binding protein 1A (Escherichia coli K-12); experiment: Affinity against penicillin binding protein 1a of Escherichia coli UB1005 (DC0) was evaluated.
How it was run: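 Solubilized membranes from sonicated E. coli UB1005 were used. Binding to penicillin-binding proteins was measured as inhibition of [14C]penicillin G binding.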

Structure (SMILES): CC(=O)OCC1=C(C(=O)O)N2C(=O)[C@@H](NC(=O)C(O)c3ccccc3)[C@H]2SC1 (stereo partly drawn)
MIC (Proteus vulgaris): > 128 µg/mL | MIC (Enterobacter cloacae [1]): > 128 µg/mL | MIC (Serratia marcescens): > 128 µg/mL | MIC (Escherichia coli [2]): 8 µg/mL (≈ 19.7 µM) | MIC (Escherichia coli [3]): 2 µg/mL (≈ 4.92 µM) | MIC (Citrobacter freundii): > 128 µg/mL | MIC (Enterococcus faecalis): 16 µg/mL (≈ 39.4 µM) | MIC (Klebsiella pneumoniae): 2 µg/mL (≈ 4.92 µM) | MIC (Escherichia coli [4]): 2 µg/mL (≈ 4.92 µM) | MIC (Staphylococcus aureus [5]): 0.5 µg/mL (≈ 1.23 µM) | MIC (Enterobacter cloacae [6]): 16 µg/mL (≈ 39.4 µM) | MIC (Staphylococcus aureus [7]): 128 µg/mL (≈ 315 µM) | MIC (Streptococcus pyogenes): 0.063 µg/mL (≈ 0.155 µM) | MIC (Micrococcus luteus): 0.125 µg/mL (≈ 0.308 µM) | MIC (Proteus mirabilis): 2 µg/mL (≈ 4.92 µM) | MIC (Pseudomonas aeruginosa [8]): > 128 µg/mL | MIC (Streptococcus pneumoniae): 0.125 µg/mL (≈ 0.308 µM) | MIC (Staphylococcus aureus [9]): 64 µg/mL (≈ 157 µM) | MIC (Pseudomonas aeruginosa [10]): > 128 µg/mL

MIC (Enterobacter cloacae [1]): 0.063 µg/mL (≈ 0.0893 µM) | Binding affinity [11]: 100 | MIC (Citrobacter freundii): 0.063 µg/mL (≈ 0.0893 µM) | Binding affinity [12]: > 100 | MIC (Enterococcus faecalis): 32 µg/mL (≈ 45.3 µM) | Binding affinity [13]: > 100 | Binding affinity [14]: > 100 | MIC (Escherichia coli [15]): 2 µg/mL (≈ 2.83 µM) | half-life [16]: 9.5 days | MIC (Escherichia coli [17]): 4 µg/mL (≈ 5.67 µM)
Structure (SMILES): O=C(O)C1=C(CN2CCN(c3cc4c(cc3F)c(=O)c(C(=O)O)cn4C3CC3)CC2)CS[C@@H]2[C@H](NC(=O)C(C(=O)O)c3ccccc3)C(=O)N12 (stereo partly drawn)

Binding affinity [12]: 10 | Binding affinity [18]: 10 | Binding affinity [14]: 2 | MIC (Escherichia coli [17]): 0.031 µg/mL (≈ 0.048 µM)
Structure (SMILES): CCN1CCN(C(=O)N[C@@H](C(=O)N[C@@H]2C(=O)N3C(C(=O)O)=C(CSc4nnnn4C)CS[C@H]23)c2ccc(O)cc2)C(=O)C1=O
